Here are results for six compounds from ChEMBL document CHEMBL2424622, “Development of amino-pyrimidine inhibitors of c-Jun N-terminal kinase (JNK): kinase profiling guided optimization of a 1,2,3-benzotriazole lead” (Bioorg Med Chem Lett, 2013).

The target of test [1] is Fibroblast growth factor receptor 3 (Homo sapiens) (UniProt P22607). Put plainly: Competitive binding affinity to FGFR3 (unknown origin) at 10 uM in presence of ATP relative to control. The method in brief: (§1)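 In vitro ATP-site competition binding assay, part of profiling against a diverse panel of 128 kinases. Each compound was tested at a single concentration of 10 µM. Kinome selectivity was summarized as S15 selectivity scores.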

Test [2] deals with Tyrosine-protein kinase Fer (Homo sapiens) (UniProt P16591). Put plainly: Competitive binding affinity to FER (unknown origin) at 10 uM in presence of ATP relative to control. The method, boiled down: as §1
Test [3] deals with T1, Ephrin type-A receptor 3 (Homo sapiens) (UniProt P29320).
T1 sequence (whole entry): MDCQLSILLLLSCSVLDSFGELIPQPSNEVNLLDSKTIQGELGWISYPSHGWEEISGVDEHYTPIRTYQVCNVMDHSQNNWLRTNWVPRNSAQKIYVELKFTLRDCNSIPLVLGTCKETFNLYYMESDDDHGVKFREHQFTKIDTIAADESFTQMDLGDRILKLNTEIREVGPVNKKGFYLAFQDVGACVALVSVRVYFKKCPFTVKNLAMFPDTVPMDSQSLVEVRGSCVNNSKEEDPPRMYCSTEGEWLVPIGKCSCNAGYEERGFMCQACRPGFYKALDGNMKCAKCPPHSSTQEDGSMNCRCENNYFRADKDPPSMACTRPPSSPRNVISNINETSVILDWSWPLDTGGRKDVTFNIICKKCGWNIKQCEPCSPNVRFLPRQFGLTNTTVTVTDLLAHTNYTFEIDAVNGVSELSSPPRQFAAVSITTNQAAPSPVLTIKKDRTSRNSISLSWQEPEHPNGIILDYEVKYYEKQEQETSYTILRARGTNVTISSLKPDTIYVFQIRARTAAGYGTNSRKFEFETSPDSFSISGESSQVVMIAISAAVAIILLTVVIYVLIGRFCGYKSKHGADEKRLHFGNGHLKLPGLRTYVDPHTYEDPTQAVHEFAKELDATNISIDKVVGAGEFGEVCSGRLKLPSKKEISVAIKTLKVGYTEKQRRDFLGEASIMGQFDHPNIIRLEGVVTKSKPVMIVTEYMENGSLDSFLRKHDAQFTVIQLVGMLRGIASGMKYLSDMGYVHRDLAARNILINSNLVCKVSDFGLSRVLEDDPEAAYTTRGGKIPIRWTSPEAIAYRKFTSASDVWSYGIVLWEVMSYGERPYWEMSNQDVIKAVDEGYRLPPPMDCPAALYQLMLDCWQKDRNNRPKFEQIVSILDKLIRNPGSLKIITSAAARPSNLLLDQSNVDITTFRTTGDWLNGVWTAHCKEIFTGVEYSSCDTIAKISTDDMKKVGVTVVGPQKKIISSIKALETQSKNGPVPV
Description: Competitive binding affinity to EPHA3 (unknown origin) at 10 uM in presence of ATP relative to control. The method, boiled down:
as §1

Test [4] concerns the target Epidermal growth factor receptor (Homo sapiens) (UniProt P00533). Put plainly: Competitive binding affinity to EGFR (unknown origin) at 10 uM in presence of ATP relative to control.
The target in test [5] is Cyclin-dependent kinase 5 (Homo sapiens) (UniProt Q00535). Put plainly: Competitive binding affinity to CDK5 (unknown origin) at 10 uM in presence of ATP relative to control.
Test [6] concerns the target Calcium/calmodulin-dependent protein kinase kinase 1 (Homo sapiens) (UniProt Q8N5S9). Put plainly: Competitive binding affinity to CAMKK1 (unknown origin) at 10 uM in presence of ATP relative to control.
Test [7] has as its target Vascular endothelial growth factor receptor 2 (Homo sapiens) (UniProt P35968). Description: Competitive binding affinity to VEGFR2 (unknown origin) at 10 uM in presence of ATP relative to control. The method in brief:
(§2)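 In vitro ATP-site competition binding assay across a diverse panel of 128 kinases, with compound tested at a single concentration. Kinase selectivity scores (S15) were calculated from the panel profiles.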

Test [8] has as its target Ribosomal protein S6 kinase alpha-5 (Homo sapiens) (UniProt O75582). Put plainly: Competitive binding affinity to RPS6KA5 kinase domain 1 (unknown origin) at 10 uM in presence of ATP relative to control. The method in brief: as §2
Test [9] concerns the target T2, Membrane-associated tyrosine- and threonine-specific cdc2-inhibitory kinase (Homo sapiens) (UniProt Q99640).
T2 sequence (whole entry): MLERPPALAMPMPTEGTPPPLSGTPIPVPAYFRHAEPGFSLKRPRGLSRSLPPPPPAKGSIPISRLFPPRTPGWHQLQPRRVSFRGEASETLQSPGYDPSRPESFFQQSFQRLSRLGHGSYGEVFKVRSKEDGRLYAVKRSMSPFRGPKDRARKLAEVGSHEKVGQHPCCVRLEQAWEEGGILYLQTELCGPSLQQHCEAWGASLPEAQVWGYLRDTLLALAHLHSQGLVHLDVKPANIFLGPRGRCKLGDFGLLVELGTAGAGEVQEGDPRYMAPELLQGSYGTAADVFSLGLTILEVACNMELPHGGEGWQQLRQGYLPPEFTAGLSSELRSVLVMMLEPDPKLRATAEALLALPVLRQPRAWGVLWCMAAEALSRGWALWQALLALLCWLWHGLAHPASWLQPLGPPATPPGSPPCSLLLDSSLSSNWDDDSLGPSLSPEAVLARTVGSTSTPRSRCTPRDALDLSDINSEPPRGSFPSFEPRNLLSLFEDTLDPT
Description: Competitive binding affinity to PKMYT1 (unknown origin) at 10 uM in presence of ATP relative to control. The method, boiled down: as §2

Test [10] addresses T3, 3-phosphoinositide-dependent protein kinase 1 (Homo sapiens) (UniProt O15530).
T3 sequence (whole entry): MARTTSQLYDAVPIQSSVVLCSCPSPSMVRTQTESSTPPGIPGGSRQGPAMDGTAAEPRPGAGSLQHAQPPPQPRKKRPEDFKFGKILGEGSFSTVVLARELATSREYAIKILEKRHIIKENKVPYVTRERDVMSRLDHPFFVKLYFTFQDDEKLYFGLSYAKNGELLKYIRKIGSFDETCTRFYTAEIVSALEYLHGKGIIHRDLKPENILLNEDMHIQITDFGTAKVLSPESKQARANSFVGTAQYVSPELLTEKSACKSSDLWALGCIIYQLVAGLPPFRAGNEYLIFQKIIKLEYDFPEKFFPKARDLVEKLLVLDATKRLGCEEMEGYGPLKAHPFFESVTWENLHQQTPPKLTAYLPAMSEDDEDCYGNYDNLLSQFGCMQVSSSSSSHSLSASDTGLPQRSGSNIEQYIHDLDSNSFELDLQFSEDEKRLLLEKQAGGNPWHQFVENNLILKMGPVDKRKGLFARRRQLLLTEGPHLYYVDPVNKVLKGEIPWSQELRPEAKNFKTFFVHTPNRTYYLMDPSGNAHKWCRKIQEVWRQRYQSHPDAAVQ
Description: Competitive binding affinity to PDPK1 (unknown origin) at 10 uM in presence of ATP relative to control. The method, boiled down: as §2

Test [11] has as its target Tyrosine-protein kinase JAK2 (Homo sapiens) (UniProt O60674). Description: Competitive binding affinity to JAK2 kinase domain 2 (unknown origin) at 10 uM in presence of ATP relative to control. The method in brief:
as §1

Cyclin-dependent kinase 5 (Homo sapiens), sequence (Q00535 whole entry, looked up): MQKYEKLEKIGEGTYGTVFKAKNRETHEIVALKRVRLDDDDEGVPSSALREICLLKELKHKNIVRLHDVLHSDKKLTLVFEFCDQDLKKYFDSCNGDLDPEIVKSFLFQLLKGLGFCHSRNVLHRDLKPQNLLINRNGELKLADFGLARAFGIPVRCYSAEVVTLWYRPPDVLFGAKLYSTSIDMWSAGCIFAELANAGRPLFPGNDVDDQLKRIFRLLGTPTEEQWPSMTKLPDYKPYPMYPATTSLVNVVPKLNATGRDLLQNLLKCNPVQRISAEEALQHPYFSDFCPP
Epidermal growth factor receptor (Homo sapiens), sequence (P00533 whole entry): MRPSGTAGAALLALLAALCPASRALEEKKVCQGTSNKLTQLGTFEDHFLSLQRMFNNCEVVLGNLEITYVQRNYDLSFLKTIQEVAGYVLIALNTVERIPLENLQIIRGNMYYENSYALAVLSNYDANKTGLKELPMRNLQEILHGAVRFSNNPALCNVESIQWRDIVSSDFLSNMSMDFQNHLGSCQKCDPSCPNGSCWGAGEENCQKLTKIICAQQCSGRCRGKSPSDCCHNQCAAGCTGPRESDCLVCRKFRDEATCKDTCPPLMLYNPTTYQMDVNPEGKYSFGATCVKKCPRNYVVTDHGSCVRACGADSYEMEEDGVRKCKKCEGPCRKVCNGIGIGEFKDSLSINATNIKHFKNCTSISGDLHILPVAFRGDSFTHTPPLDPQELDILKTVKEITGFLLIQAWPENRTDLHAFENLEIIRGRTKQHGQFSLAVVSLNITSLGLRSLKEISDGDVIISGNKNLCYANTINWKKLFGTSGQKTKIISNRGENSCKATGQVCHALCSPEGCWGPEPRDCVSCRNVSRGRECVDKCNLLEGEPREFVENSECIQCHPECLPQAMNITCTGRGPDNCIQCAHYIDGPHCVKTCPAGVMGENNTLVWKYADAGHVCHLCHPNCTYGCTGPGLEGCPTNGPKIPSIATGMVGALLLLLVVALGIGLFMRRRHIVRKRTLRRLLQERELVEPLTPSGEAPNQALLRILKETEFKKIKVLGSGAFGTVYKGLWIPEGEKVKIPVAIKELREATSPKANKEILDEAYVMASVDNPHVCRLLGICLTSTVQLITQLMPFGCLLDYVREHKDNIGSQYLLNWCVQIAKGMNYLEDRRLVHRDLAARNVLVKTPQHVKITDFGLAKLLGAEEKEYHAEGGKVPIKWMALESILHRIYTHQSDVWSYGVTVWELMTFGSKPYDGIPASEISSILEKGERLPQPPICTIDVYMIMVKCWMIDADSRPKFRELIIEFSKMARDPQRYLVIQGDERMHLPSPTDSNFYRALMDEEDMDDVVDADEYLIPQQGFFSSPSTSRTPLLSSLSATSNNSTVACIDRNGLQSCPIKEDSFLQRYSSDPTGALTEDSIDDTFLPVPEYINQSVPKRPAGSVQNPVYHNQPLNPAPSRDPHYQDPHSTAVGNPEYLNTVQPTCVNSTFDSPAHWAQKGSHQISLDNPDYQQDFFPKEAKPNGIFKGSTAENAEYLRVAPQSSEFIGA
Tyrosine-protein kinase JAK2 (Homo sapiens), sequence (O60674 whole entry, the tested form may be a part): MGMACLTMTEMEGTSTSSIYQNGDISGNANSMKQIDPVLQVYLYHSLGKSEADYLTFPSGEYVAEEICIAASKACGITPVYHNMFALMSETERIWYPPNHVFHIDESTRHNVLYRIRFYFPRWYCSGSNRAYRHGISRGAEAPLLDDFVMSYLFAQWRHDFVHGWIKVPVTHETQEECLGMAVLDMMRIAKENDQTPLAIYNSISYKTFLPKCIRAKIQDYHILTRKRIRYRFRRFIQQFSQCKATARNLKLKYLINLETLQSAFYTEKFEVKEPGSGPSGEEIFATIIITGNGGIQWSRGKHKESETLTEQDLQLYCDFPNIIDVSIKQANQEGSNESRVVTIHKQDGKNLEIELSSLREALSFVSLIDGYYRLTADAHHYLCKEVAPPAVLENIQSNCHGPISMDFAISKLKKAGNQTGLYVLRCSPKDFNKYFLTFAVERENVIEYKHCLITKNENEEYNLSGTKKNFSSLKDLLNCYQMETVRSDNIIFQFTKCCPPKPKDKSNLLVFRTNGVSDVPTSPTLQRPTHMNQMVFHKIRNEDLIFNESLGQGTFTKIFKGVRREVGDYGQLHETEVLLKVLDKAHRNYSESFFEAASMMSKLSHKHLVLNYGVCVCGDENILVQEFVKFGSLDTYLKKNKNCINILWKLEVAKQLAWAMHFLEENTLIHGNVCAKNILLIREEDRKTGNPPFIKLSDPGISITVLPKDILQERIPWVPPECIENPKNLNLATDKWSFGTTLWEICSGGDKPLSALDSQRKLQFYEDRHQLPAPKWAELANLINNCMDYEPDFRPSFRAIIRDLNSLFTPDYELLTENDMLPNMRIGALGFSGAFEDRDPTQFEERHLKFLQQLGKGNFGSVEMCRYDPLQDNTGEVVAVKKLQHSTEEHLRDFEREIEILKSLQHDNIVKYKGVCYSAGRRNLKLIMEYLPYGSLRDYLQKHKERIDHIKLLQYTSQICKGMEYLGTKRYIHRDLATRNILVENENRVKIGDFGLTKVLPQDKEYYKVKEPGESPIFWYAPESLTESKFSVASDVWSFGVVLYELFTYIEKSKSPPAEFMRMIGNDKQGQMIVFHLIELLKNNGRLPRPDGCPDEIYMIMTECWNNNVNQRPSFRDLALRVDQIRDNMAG
Tyrosine-protein kinase Fer (Homo sapiens), sequence (P16591 whole entry, looked up): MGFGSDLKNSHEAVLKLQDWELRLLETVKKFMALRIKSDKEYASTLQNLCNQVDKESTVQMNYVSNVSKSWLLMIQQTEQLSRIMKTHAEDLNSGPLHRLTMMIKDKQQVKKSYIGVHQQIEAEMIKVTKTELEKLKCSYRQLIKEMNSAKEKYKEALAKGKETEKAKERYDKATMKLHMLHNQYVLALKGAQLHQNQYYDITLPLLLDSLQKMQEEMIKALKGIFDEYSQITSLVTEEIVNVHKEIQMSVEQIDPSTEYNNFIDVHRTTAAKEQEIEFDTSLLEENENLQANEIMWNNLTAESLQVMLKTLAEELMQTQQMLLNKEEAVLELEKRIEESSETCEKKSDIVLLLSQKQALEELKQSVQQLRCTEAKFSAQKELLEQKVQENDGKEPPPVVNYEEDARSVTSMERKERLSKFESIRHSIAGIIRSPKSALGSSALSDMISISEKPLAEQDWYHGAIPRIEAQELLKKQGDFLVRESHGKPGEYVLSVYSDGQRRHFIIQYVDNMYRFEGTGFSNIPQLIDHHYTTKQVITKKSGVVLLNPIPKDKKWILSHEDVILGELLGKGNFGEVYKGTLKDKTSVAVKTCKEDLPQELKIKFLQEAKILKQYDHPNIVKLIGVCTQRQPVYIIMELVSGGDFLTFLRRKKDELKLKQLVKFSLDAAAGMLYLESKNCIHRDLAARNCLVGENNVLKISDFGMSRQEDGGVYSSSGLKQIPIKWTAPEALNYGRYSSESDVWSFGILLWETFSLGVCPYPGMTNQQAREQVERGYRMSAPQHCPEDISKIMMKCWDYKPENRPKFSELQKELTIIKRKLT
Ribosomal protein S6 kinase alpha-5 (Homo sapiens), sequence (O75582 whole entry, looked up, the tested form may be a part): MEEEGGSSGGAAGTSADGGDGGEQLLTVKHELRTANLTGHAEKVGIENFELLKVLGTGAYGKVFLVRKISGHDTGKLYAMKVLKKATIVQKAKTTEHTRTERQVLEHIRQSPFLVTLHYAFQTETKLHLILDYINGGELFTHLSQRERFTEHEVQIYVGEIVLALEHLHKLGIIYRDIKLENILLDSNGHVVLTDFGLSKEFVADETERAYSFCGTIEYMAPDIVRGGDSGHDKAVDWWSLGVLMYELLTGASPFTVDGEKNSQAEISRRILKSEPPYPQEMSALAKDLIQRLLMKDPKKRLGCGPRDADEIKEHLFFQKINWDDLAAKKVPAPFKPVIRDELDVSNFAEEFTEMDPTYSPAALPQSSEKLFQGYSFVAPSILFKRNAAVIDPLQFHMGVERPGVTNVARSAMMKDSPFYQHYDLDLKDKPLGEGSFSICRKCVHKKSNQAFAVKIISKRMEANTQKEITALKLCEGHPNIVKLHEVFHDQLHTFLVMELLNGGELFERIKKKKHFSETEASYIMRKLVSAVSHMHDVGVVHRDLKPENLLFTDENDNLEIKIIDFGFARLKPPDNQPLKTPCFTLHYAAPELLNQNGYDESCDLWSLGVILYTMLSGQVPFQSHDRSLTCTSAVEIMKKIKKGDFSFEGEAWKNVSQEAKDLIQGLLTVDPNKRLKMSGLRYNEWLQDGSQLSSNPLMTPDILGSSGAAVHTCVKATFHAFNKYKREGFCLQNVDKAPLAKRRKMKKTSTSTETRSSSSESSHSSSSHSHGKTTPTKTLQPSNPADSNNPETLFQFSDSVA
Calcium/calmodulin-dependent protein kinase kinase 1 (Homo sapiens), sequence (Q8N5S9 whole entry, looked up): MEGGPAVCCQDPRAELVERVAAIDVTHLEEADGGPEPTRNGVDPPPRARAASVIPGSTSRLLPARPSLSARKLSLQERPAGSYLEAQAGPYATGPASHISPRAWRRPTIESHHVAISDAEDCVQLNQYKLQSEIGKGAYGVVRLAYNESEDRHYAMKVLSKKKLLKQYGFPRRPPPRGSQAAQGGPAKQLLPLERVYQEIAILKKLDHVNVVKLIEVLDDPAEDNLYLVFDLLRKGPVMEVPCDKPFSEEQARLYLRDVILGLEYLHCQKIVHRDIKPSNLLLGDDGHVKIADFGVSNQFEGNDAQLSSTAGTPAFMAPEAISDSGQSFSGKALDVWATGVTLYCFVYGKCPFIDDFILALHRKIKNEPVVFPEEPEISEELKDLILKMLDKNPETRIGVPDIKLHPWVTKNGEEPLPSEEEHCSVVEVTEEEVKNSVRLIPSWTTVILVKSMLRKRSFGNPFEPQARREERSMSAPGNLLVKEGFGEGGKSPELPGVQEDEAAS

A word on the inhibition: it is the share of the control response that was lost under treatment. For `O[C@H]1CC[C@H](Nc2nccc(-n3ccc4ccccc43)n2)CC1`, the inhibition in test [1], in [2], in test [3], in test [4], in test [5] and in [6] was under 50% in each case. The inhibition in test [7], in test [8], in [9], in [10] and in test [11] was under 50% throughout.
As to `O[C@H]1CC[C@H](Nc2nccc(-n3nnc4ccccc43)n2)CC1`, the inhibition in [1] is under 50%; in test [2] it was under 50%; in test [3] it was under 50%; in [4], under 50%; in test [5], 74%; in test [6] it was under 50%. Also, the inhibition in test [7] is under 50%; in [8], under 50%; in [9], under 50%; in test [10], under 50%; in test [11], 72%.
In the case of `O=C([C@H]1CC[C@H](Nc2nccc(-n3nnc4ccccc43)n2)CC1)N1CCOCC1`, the inhibition in test [1], in test [2], in test [3], in test [4], in [5] and in test [6] was under 50% in each case. The inhibition in test [7], in [8], in test [9], in test [10] and in test [11] was under 50% in each case.
As to `O[C@H]1CC[C@H](Nc2nccc(-n3ncc4ccccc43)n2)CC1`, the inhibition in test [1], in [2], in [3], in [4], in [5] and in [6] was under 50% throughout. The inhibition in [7], in [8], in test [9], in test [10] and in [11] was under 50% in each case.
Consider `O[C@H]1CC[C@H](Nc2nccc(-c3n[nH]c4ccccc34)n2)CC1`, for which the inhibition in test [1] is 74%; in test [2], 97%; in test [3], 93%; in test [4] it was under 50%; in test [5] it was 95%; in [6] it was 85%. In addition, the inhibition was 91% in test [7]; under 50% in test [8]; 89% in [9]; 97% in [10]; 96% in test [11].
For `N[C@H]1CC[C@H](Nc2nccc(-n3nnc4ccccc43)n2)CC1`, the inhibition is under 50% in test [1]; under 50% in [2]; 82% in test [3]; under 50% in test [4]; 90% in test [5]; under 50% in test [6]. Besides, the inhibition was under 50% in test [7]; 70% in test [8]; under 50% in [9]; under 50% in test [10]; under 50% in test [11].
